Laboratory results reported in ChEMBL document CHEMBL1124259, “C-nor-9,11-secoestranes as modified estrogens and fertility regulation” (1988).

How the values were obtained:
Type in all cases: functional
Rattus norvegicus [1] = assay: Antiimplantation activity as minimum effective dose after oral administration.; settings: read-out: MED
How it was run: (§1)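 Colony-bred adult female rats (150–170 g) were dosed orally with the compound as a gum acacia suspension on days 1–7 postcoitum, five to seven animals per group. Implants were counted by laparotomy on day 10 of pregnancy. The value is the minimum dose at which implants were totally absent from both uterine horns.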

Rattus norvegicus [2] = assay: Antiimplantation activity as minimum effective dose after subcutaneous administration.; settings: sc, read-out: MED
How it was run: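 Compound was given subcutaneously in 0.5 mL propylene glycol–saline (1:1, v/v) to colony-bred adult female rats (150–170 g) on days 1–7 postcoitum, five to seven animals per group. Laparotomy on day 10 of pregnancy counted implants. The minimum dose giving total absence of implants in both uterine horns was recorded.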

Rattus norvegicus [3] = assay: Antiimplantation activity as minimum effective dose after peroral administration.; settings: po, read-out: MED; how it was run: as §1
Rattus norvegicus [4] = assay: Antiimplantation activity was measured as minimum effective dose after oral administration.; settings: read-out: MED; how it was run: as §1
Rattus norvegicus [5] = assay: Antiimplantation activity as minimum effective dose after oral administration; settings: read-out: MED; how it was run: as §1

Row | Compound | minimal effective dose (Rattus norvegicus [2]) | minimal effective dose (Rattus norvegicus [3]) | further results
1 | C#C[C@]1(O)CCC(C2CCc3cc(O)ccc3C2)C1(C)C (stereo not given in full) | 0.025 mg/kg |  | minimal effective dose (Rattus norvegicus [1]): 0.75 mg/kg
2 | CC1(C)C(O)CCC1C1CCc2cc(O)ccc2C1 (stereo not given) | 0.01 mg/kg | 10 mg/kg | 
3 | C#C[C@]1(O)CCC(C2CCc3cc(OC)ccc3C2)C1(C)C (stereo not given in full) | 0.025 mg/kg |  | minimal effective dose (Rattus norvegicus [4]): 1 mg/kg
4 | C[C@]12CC[C@@H]3c4ccc(O)cc4CC[C@H]3[C@@H]1CC[C@@H]2O [ESTRADIOL] | 0.015 mg/kg |  | 
5 | C#C[C@]1(O)CC[C@H]2[C@@H]3CCc4cc(O)ccc4[C@H]3CC[C@@]21C [ETHINYL ESTRADIOL] |  |  | minimal effective dose (Rattus norvegicus [5]): 0.15 mg/kg
6 | COc1ccc2c(c1)CCC(C1CCC(O)C1(C)C)C2 (stereo not given) | 1.5 mg/kg | 10.5 mg/kg | 
